Sampled rows, rich in hits. Any-hit rate of the full collection: about 4.9%.
STAT3 act-1 – increases IL-6 driven STAT3 reporter signal. activation (% of control), % at 5.6 µM. hit rate 0.91% among 190,000. U3A cells, IL-6 STAT3-luciferase reporter, luminescence; 100% = signal with IL-6 EC80 alone;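 active = activation above the screen-wide mean of compound activation plus 3 SD, cut at about 130% in these data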;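 also: 0% = background luminescence of wells with medium and substrate only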
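Material: human U3A cells carrying STAT3-luciferase construct. Measured by: reporter luminescence signal. Timing: compound 1 h, then IL-6 6 h at 37 °C.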
STAT1 act-1 – STAT1 signaling activation; NIH 3T3 STAT1-luciferase reporter, IFN-gamma, luminescence; 100% = IFN-gamma alone, no compound; activation (% of control), % at 5.5 µM; hit rate 2.6% among 200,000;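 active = activation above the screen-wide mean activation plus 3 SD, cut at about 130% in these data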;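 also: raw ratio to IFN-gamma control signal so 100% means no change and 0% no light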
APP 5'UTR act – activates APP 5'UTR luciferase reporter. SH-SY5Y APP 5'UTR luciferase reporter, luminescence; zero percent = DMSO vehicle wells. activation, % at 2 µM. hit rate 1% among 190,000;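 active = activation above a set limit, based on mean plus 3 SD of controls, cut at about 140% in these data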
STAT1 blocker – inhibitors of IFN-gamma induced STAT1 signaling; NIH 3T3 STAT1-luciferase reporter, luminescence; inhibition, % at 5.5 µM; hit rate 0.35% among 200,000;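 active = inhibition above a set limit, the mean inhibition across all tested compounds plus 3 SD, cut at about 34% in these data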;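 also: 0% = IFN-gamma with DMSO and 100% = IFN-gamma with 300 µM nifuroxazide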
NF-kB expr up – compounds increasing NF-kB expression in human neuronal cells. AID 1239. NF-kB reporter expression; hits give high values. fold change at 12.5 µM. hit rate 1.6% among 190,000; in the data active = fold change above about 3.3
STAT3 inh – STAT3 signaling inhibition; hit rate 0.89% among 190,000; U3A cells, IL-6 STAT3-luciferase reporter, luminescence; host cell line lacks STAT1; inhibition, % at 5.5 µM;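 active = inhibition above the mean inhibition across all screened compounds plus 3 SD, cut at about 44% in these data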;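 also: 0% = DMSO only wells and 100% = 100 µM nifuroxazide control wells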
STAT3 act-2 – confirmation of STAT3 signaling activators; shares compounds with STAT3 act-1; U3A STAT3-luciferase reporter, IL-6 potentiation, luminescence; U3A cells lack STAT1; 100 means same as IL-6 alone; potentiation (% of control), % at 5.7 µM; hit rate 64% among 1,200; AID 1267;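 active = percent activation of the STAT3 luciferase reporter above a set limit taken from the earlier primary screen, cut at about 130% in these data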;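 also: 0% = background signal of medium plus substrate and 100% = median of IL-6 with DMSO wells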
NFkB act 2 – counter-screen for STAT3 activators: NF-kappaB activation; shares compounds with STAT3 act-1; human cells, NF-kappaB reporter activation; activation (% of control), % at 5.7 µM; hit rate 11% among 1,200; AID 1309; in the data active = activation above about 120%;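 also: reporter induced by TNF-alpha stimulation; 100% = median of stimulated DMSO wells and 0% = no signal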
STAT1 act-2 – activates STAT1, counter-screen to STAT3 activators; shares compounds with STAT3 act-1; NIH 3T3 STAT1-luciferase reporter, IFN-gamma, luminescence; activation (% of control), % at 5.7 µM; hit rate 13% among 1,200; AID 1318;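 active = activation above the solvent-only control well mean plus 3 SD, set per screening run, cut at about 120% in these data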;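 also: 100% = IFN-gamma with DMSO median signal so 100% means no change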
* marks the source's active call; other numbers are inactive results.

`O=C(Nc1ccccc1O)c1csc2c1CCCC2` gave STAT3 act-1 151*, STAT1 act-1 105, APP 5'UTR act 79, STAT1 blocker -8, NF-kB expr up 2.2, STAT3 inh -55, STAT3 act-2 149*, NFkB act 2 118 and STAT1 act-2 97.
For COc1ccc(Br)cc1C(=O)Nc1ccccc1-c1ccccc1 the results were STAT3 act-1 138*, STAT1 act-1 96, APP 5'UTR act 2, STAT1 blocker 4, NF-kB expr up 0.85, STAT3 inh -48, STAT3 act-2 135*, NFkB act 2 102 and STAT1 act-2 96.
Screening O=C(Nc1ccccc1)N1CCN(c2nc3ccccc3s2)CC1 returned STAT3 act-1 69, STAT1 act-1 100, APP 5'UTR act 9, STAT1 blocker 0, NF-kB expr up 1.1 and STAT3 inh 40.
`CN(C)c1ccc(CNc2nc(-c3ccccc3)nn2S(C)(=O)=O)cc1` gave STAT3 act-1 108, STAT1 act-1 100, APP 5'UTR act 27, STAT1 blocker -3, NF-kB expr up 1.5 and STAT3 inh -3.
Cc1cc(-n2c(C)cc(C(=O)CN3C(=O)NC4(CCCCC4C)C3=O)c2C)no1 (stereo not drawn) was read as STAT3 act-1 100, STAT1 act-1 102, APP 5'UTR act -41, STAT1 blocker -2, NF-kB expr up 0.69 and STAT3 inh 8.
`O=C(N/N=C\c1cccs1)c1ccccc1-n1cccc1` gave STAT3 act-1 138*, STAT1 act-1 97, APP 5'UTR act 8, STAT1 blocker 2, NF-kB expr up 0.92, STAT3 inh -44, STAT3 act-2 148*, NFkB act 2 105 and STAT1 act-2 96.
For COc1cccc(N2CCN(Cc3ccsc3)CC2)c1 the results were STAT3 act-1 100, STAT1 act-1 112, STAT1 blocker -6, NF-kB expr up 1.5 and STAT3 inh 0.
CCOC(=O)c1c(C)[nH]c(C(=O)OCC(=O)Nc2cc(C)c(Cl)cc2OC)c1C was read as STAT3 act-1 142*, STAT1 act-1 100, STAT1 blocker 0, NF-kB expr up 0.98, STAT3 inh -54, STAT3 act-2 127, NFkB act 2 102 and STAT1 act-2 105.
For CC1=C(C)C(=O)C(N2CCOCC2)=CC1=O the results were STAT3 act-1 143*, STAT1 act-1 110, APP 5'UTR act 3, STAT1 blocker -11, NF-kB expr up 0.95, STAT3 inh -58, STAT3 act-2 139*, NFkB act 2 100 and STAT1 act-2 104.
COC(=O)CCC(=O)Nc1ccc(C)cc1OC(=O)CCC(=O)OC was read as STAT3 act-1 136*, STAT1 act-1 105, APP 5'UTR act 9, STAT1 blocker -1, NF-kB expr up 0.92, STAT3 inh -42, STAT3 act-2 108, NFkB act 2 100 and STAT1 act-2 98.
Screening Cc1cccc(/C(N)=N/OC(=O)N2c3ccccc3Sc3ccccc32)c1 returned STAT3 act-1 86, STAT1 act-1 102, APP 5'UTR act 13, STAT1 blocker -3, NF-kB expr up 1.4 and STAT3 inh 27.
For Cc1csc(NC(=O)Cc2coc3cc(C)c(C(C)C)cc23)n1 the results were STAT3 act-1 137*, STAT1 act-1 96, APP 5'UTR act 3, STAT1 blocker 5, NF-kB expr up 0.7, STAT3 inh -38, STAT3 act-2 125, NFkB act 2 99 and STAT1 act-2 96.
Screening COc1cc(C(=O)Nc2ccc(C#N)cc2)c([N+](=O)[O-])cc1OC returned STAT3 act-1 82, STAT1 act-1 98, APP 5'UTR act -27, STAT1 blocker 2, NF-kB expr up 1.1 and STAT3 inh 30.
`COc1ccc(CCNC(=O)c2c(C)nc3ccccn23)cc1OC` gave STAT3 act-1 102, STAT1 act-1 99, APP 5'UTR act -10, STAT1 blocker -1, NF-kB expr up 1.4 and STAT3 inh 3.
Screening O=C(Cc1cccs1)N/N=C\c1ccc(O)cc1 returned STAT3 act-1 142*, STAT1 act-1 108, APP 5'UTR act 9, STAT1 blocker -10, NF-kB expr up 1.6, STAT3 inh -38, STAT3 act-2 124, NFkB act 2 123* and STAT1 act-2 151*.
For COc1ccccc1-c1nnc(SCC(=O)N2CCOCC2)o1 the results were STAT3 act-1 151*, STAT1 act-1 124, APP 5'UTR act 25, STAT1 blocker -26, NF-kB expr up 1.6, STAT3 inh -60, STAT3 act-2 159*, NFkB act 2 106 and STAT1 act-2 106.
`O=C(c1cc2c(s1)CCCC2)N1CCN(S(=O)(=O)c2ccccc2C(F)(F)F)CC1` gave STAT3 act-1 139*, STAT1 act-1 100, APP 5'UTR act -11, STAT1 blocker 0, NF-kB expr up 0.8, STAT3 inh -50, STAT3 act-2 116, NFkB act 2 108 and STAT1 act-2 102.
`c1ccc2c(c1)CCCN2Cc1nnc2n1CCCCC2` gave STAT3 act-1 140*, STAT1 act-1 103, APP 5'UTR act 23, STAT1 blocker -3, NF-kB expr up 1.4, STAT3 inh -45, STAT3 act-2 120, NFkB act 2 100 and STAT1 act-2 98.
For CNC(=S)N/N=C1\C(=O)c2cccc3cccc1c23 the results were STAT3 act-1 138*, STAT1 act-1 99, APP 5'UTR act 9, STAT1 blocker 1, NF-kB expr up 1.2, STAT3 inh -39, STAT3 act-2 143*, NFkB act 2 116 and STAT1 act-2 111.
Screening COc1ccc(C(=O)NNC(=O)CSc2nnc(C)n2CC2CCCO2)cc1 (stereo not drawn) returned STAT3 act-1 94, STAT1 act-1 98, APP 5'UTR act 29, STAT1 blocker 0, NF-kB expr up 1.1 and STAT3 inh 14.
Cc1ccc(-c2csc(N/N=C/C=C/c3ccccc3)n2)cc1 was read as STAT3 act-1 90, STAT1 act-1 111, APP 5'UTR act 6, STAT1 blocker -12, NF-kB expr up 1.2 and STAT3 inh 16.

Assay outcomes from PubChem.
